{"data": "Results collected from several papers", "read-out": "cell growth or viability", "note": "Each line is one published result; the experiments were not run side by side."}
{"Compound": "N=C(N)c1ccc(OCCCCCOc2ccc(C(=N)N)cc2)cc1", "cell line": "HaCaT", "method": "MTS", "time": "24 h", "endpoint": "CC50", "result": "> 20 µM"}
{"Compound": "O=C(/C=C/c1ccc(O)c(O)c1)O[C@@H]1C[C@](O)(C(=O)O)C[C@@H](O)[C@H]1O", "cell line": "WI-38", "method": "WST-1", "time": "48 h", "endpoint": "IC50", "result": "91.2 µM"}
{"Compound": "C[Si](C)(C)c1cc(C(=O)[C@H](Cc2ccccc2)NC(=O)[C@H](Cc2ccccc2)NC(=O)N2CCOCC2)no1 (mixture of isomers)", "cell line": "MRC-5 SV2", "endpoint": "CC50", "result": "> 64 µM"}
{"Compound": "CC(=O)O[C@@H]1c2c(ccc3ccc(=O)oc23)OC(C)(C)[C@@H]1OC(=O)C1(C)OC1C (stereo partly drawn)", "cell line": "WI-38", "method": "WST-1", "endpoint": "IC50", "result": "99.6 µM"}
{"Compound": "N#CC(C(=O)Nc1cccc(C(F)(F)F)c1)=C1Sc2nc3ccc(S(=O)(=O)N4CCCC4)cc3nc2S1", "cell line": "WI-38", "method": "MTT", "concentration": "25 µM", "time": "24 h", "endpoint": "viability", "result": "67.5%"}
{"Compound": "O=Cc1ccc(CO)o1", "cell line": "WI-38", "method": "WST-1", "time": "48 h", "endpoint": "IC50", "result": "78.3 µM"}
{"Compound": "O=C(N[C@@H](Cc1ccccc1)C(=O)c1cc(-c2ccccc2)on1)[C@H](Cc1ccccc1)NC(=O)N1CCOCC1 (single isomer, unassigned)", "cell line": "MRC-5 SV2", "endpoint": "CC50", "result": "> 64 µM"}
{"Compound": "O=c1[nH]cc(F)c(=O)[nH]1", "cell line": "WI-38", "method": "WST-1", "time": "48 h", "endpoint": "IC50", "result": "63.4 µM"}
{"Compound": "O=C(N[C@@H](Cc1ccccc1)C(=O)c1nc2ccccc2s1)[C@H](Cc1ccccc1)NC(=O)N1CCOCC1", "cell line": "MRC-5 SV2", "endpoint": "CC50", "result": "> 64 µM"}
{"Compound": "COc1cccc2c1C(=O)c1c(O)c3c(c(O)c1C2=O)C[C@@](O)(C(=O)CO)C[C@@H]3O[C@H]1C[C@H](N)[C@H](O)[C@H](C)O1", "cell line": "WI-38", "method": "MTT", "concentration": "3.125 µM", "time": "24 h", "endpoint": "viability", "result": "64.9%"}
{"Compound": "O=c1cc(-c2ccc(O)c(O)c2)oc2cc(O)cc(O)c12", "cell line": "WI-38", "method": "WST-1", "time": "48 h", "endpoint": "IC50", "result": "90.8 µM"}
{"Compound": "COC(=O)c1c(C)ncn1CC(c1cn(C)c2ccccc12)c1cn(C)c2ccccc12", "cell line": "HaCaT", "method": "MTS", "time": "24 h", "endpoint": "CC50", "result": "> 20 µM"}
{"Compound": "CCOC(=O)C(C(C)=O)=C1Sc2nc3ccc(S(=O)(=O)N4CCCC4)cc3nc2S1", "cell line": "WI-38", "method": "MTT", "concentration": "50 µM", "time": "24 h", "endpoint": "viability", "result": "48.2%"}
{"Compound": "C/C=C(/C)C(=O)O[C@@H]1[C@H](OC(C)=O)c2c(ccc3ccc(=O)oc23)OC1(C)C", "cell line": "WI-38", "method": "WST-1", "endpoint": "IC50", "result": "120 µM"}
{"Compound": "O=C1CCCCC1=C1Sc2nc3ccc(S(=O)(=O)N4CCCC4)cc3nc2S1", "cell line": "WI-38", "method": "MTT", "concentration": "50 µM", "time": "24 h", "endpoint": "viability", "result": "61.3%"}
{"Compound": "O=C(N[C@@H](CCc1ccccc1)C(=O)c1cc(-c2ccccc2)on1)[C@H](Cc1ccccc1)NC(=O)N1CCOCC1 (single isomer, unassigned)", "cell line": "MRC-5 SV2", "endpoint": "CC50", "result": "> 64 µM"}
{"Compound": "O=c1c(O)c(-c2ccc(O)c(O)c2)oc2cc(O)cc(O)c12", "cell line": "WI-38", "method": "WST-1", "time": "48 h", "endpoint": "IC50", "result": "87.6 µM"}
{"Compound": "O=C(N[C@@H](Cc1ccccc1)C(=O)c1noc(-c2ccccc2)n1)[C@H](Cc1ccccc1)NC(=O)N1CCOCC1", "cell line": "MRC-5 SV2", "endpoint": "CC50", "result": "> 64 µM"}
{"Compound": "CCc1ncn(CC(c2c[nH]c3ccc(C)cc23)c2c[nH]c3ccc(C)cc23)c1C(=O)OC", "cell line": "HaCaT", "method": "MTS", "time": "24 h", "endpoint": "CC50", "result": "> 20 µM"}
{"Compound": "O=C(N[C@@H](Cc1ccccc1)C(=O)c1c[nH]nn1)[C@H](Cc1ccccc1)NC(=O)N1CCOCC1", "cell line": "MRC-5 SV2", "endpoint": "CC50", "result": "> 64 µM"}
{"Compound": "CCOC(=O)c1c(C)ncn1CC(c1cn(C)c2ccc([N+](=O)[O-])cc12)c1cn(C)c2ccc([N+](=O)[O-])cc12", "cell line": "HaCaT", "method": "MTS", "time": "24 h", "endpoint": "CC50", "result": "> 20 µM"}
